Results: the RNAGym collection of RNA variant scans (doi:10.1101/gad.245936.114)
Fewer inactive variants are shown than the library holds.

B1: tRNA (parent)
chain: CUCUCGGUAGCCAAGUUGGUUUAAGGCGCAAGACUUUAAUUUAUCACUACGAAAUCUUGAGAUCGGGCGUUCGACUCGCCCCCGGGAGAUUUUUUCCUCGAGCAA

Variants of: B1
Experiment: nonsense suppression (GFP-seq) (ratio to wild type); higher = more function; SUP4oc tRNA, yeast GFP reporter sort-seq
Summary of the method: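 Yeast were grown in raffinose/galactose medium with 80 mg/L adenine, each strain bearing a genome-integrated ochre-suppressor tRNA variant from a ~3% random-mutation library, a galactose-driven GFP ochre reporter, and RFP. After sorting into GFP/RFP bins, every bin was sequenced on an Illumina platform at phred ≥30. The GFPSEQ value, a measure of nonsense suppression, is the weighted bin median GFP/RFP relative to the unmutated parent tRNA, using each variant's estimated cell share per bin as the weight. Only variants with ≥100 reads and ≥30 cells were included.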

Row | Variant | nonsense suppression
1 | A23C G59C G61C | ≤ 0.026
2 | A23C G59C G61A | ≤ 0.026
3 | A24U A87G | 0.147
4 | A23G A24C | 0.156
5 | U21C G25A G26A | ≤ 0.026
6 | U21C C27U | 0.154
7 | U21A G61U | 0.791
8 | U21A G65C U71A G78U | ≤ 0.026
9 | A23C U76G G88A | ≤ 0.026
10 | A23G G67A C80A | ≤ 0.026
11 | U21G U71C | 0.0265
12 | A23C A30U C34G U70C C72G | ≤ 0.026
13 | A23U G65C C72A | ≤ 0.026
14 | U21A U55C U57G | ≤ 0.026
15 | A24C G85U | 0.258
16 | A24C A30U A54C U58G C75A | 0.783
17 | U21C A62G | 0.0282
18 | U22G C68G | ≤ 0.026
19 | U22C U63C C68U | 0.0629
20 | A24G G59C | ≤ 0.026
21 | A24G G59A | ≤ 0.026
22 | A23G G73A | 0.0291
23 | A23G G73C | ≤ 0.026
24 | A24G A31U C34U A74G | ≤ 0.026

Row | Variant | nonsense suppression
25 | A23U A62C | ≤ 0.026
26 | A24C G78A | 0.112
27 | A24C G78U | 0.0343
28 | U22A G61C | 0.203
29 | U22A A31G | 1.05
30 | U21G A54C | 0.764
31 | U21A U76C | 1.18
32 | U22C C56U | 0.0509
33 | A23C U35G | ≤ 0.026
34 | U22C A54C | 1.2
35 | U22C A54U | 1.05
36 | U22C G61U U63C | 0.17
37 | U21C G78U | 0.442
38 | U21C G78C | 0.211
39 | A23U G78U | 0.0382
40 | U22C G73A C80U | 0.0265
41 | A24C C64G | ≤ 0.026
42 | U22C G61A C79U | 0.197
43 | U21A G85A | 1.06
44 | A23U C34U U35G | ≤ 0.026
45 | U21G A89G | 0.0399
46 | A23U G32U U63G C68A U70A A74C | ≤ 0.026
47 | U21C A31G | 1
48 | U22G G78U G85A | 0.788

Row | Variant | nonsense suppression
49 | U21C U76C | 1.06
50 | A24C G67U | 0.0289
51 | A23U C56G U70C | ≤ 0.026
52 | U21G U22G | 0.571
53 | U21G U22C | 1.09
54 | A23G G59C C64G C77U G78A | ≤ 0.026
55 | U21G U63A | 0.636
56 | U21G U63G | 0.0367
57 | A24U A60G | 0.0422
58 | A24U A60U | 0.0572
59 | U22G A31U | 0.0872
60 | U21G A30G A89G | ≤ 0.026
61 | U21G G78U | 0.034
62 | A23C U57C | ≤ 0.026
63 | U22G U55C U57A G65A | ≤ 0.026
64 | A24G G61A U76C | 0.0509
65 | A23G G78A | 0.0355
66 | A23G G78U | 0.0956
67 | A23G G61C | 0.113
68 | U22A G28U A54U U70G A87C | ≤ 0.026
69 | U21C A54U U57C G59A A89G | ≤ 0.026
70 | U21G C29U | 0.809
71 | U22G C82U | 0.913
72 | A24U A54U | 0.208

Row | Variant | nonsense suppression
73 | U21G U22G G28A | 0.206
74 | U22C U63C | 1.2
75 | U22G A54U | 1.12
76 | U22G A60C | 0.175
77 | A24G C79G G86C | ≤ 0.026
78 | A23U A31G | ≤ 0.026
79 | U22C G25C G32C A62C C64G | ≤ 0.026
80 | A23G C56A C64G A74C | ≤ 0.026
81 | A24C U63C | 0.205
82 | A24C U63A | 0.636
83 | A24C U63G | 0.133
84 | A23U G28C | ≤ 0.026
85 | U21C U57C C80U G85A | ≤ 0.026
86 | A23C U58G C64G | ≤ 0.026
87 | U21G A23C | ≤ 0.026
88 | A23G G59C | ≤ 0.026
89 | U22C A60C G61A | 0.176
90 | A23G A30U | 0.0397
91 | U22C A87G | 0.724
92 | A24C G67C G84U | ≤ 0.026
93 | A23C G88A | ≤ 0.026
94 | A24C G25C A62U | ≤ 0.026
95 | U22A G25U | 0.0283
96 | U21C G61A | 0.881

Row | Variant | nonsense suppression
97 | U22G C29U | 1.15
98 | U21G C75G | 1.05
99 | U21G C75A | 1.06
100 | U22G C29U G32A | ≤ 0.026
101 | U21G C72U C83G | ≤ 0.026
102 | U21A G28C | 0.495
103 | U22C G25C | 0.0473
104 | A23U A31G A33G G67C | ≤ 0.026
105 | U21C A24G | 0.0906
106 | U21C A24U | 0.194
107 | A24C A60U | 1.07
108 | A24C A60G | 0.258
109 | A24C A60C | 0.0269
110 | A24G A60G | 0.0307
111 | A24C G69U | ≤ 0.026
112 | U21G G73U | 0.026
113 | U21C U63A | 1.12
114 | U21C U63G | 0.805
115 | U21G A54U C75U | 1.23
116 | A24C A87G | 0.479
117 | A24C A87U | 0.0833
118 | A23G U63G | ≤ 0.026
119 | A23G U63A | 0.0418
120 | A23G G67U | ≤ 0.026

Row | Variant | nonsense suppression
121 | U21C A23C U71G G78A | ≤ 0.026
122 | A23U C29G | ≤ 0.026
123 | A23U C29U | 0.112
124 | U21G G65A | 0.0483
125 | U21G U70C | ≤ 0.026
126 | U22C U58G | ≤ 0.026
127 | A23U C80G | ≤ 0.026
128 | U22G A24C | 0.817
129 | A23C C82G | ≤ 0.026
130 | A23G G85U | 0.0779
131 | U22G U55C G65C C80U | ≤ 0.026
132 | U22A G65A | 0.12
133 | U21G A33U U57C U58A A89G | ≤ 0.026
134 | A23G C56A U63G | ≤ 0.026
135 | A24C G88A | 0.0453
136 | U21C A30G A31G U63C | ≤ 0.026
137 | A24C A74C | 0.0915
138 | U21A U22G U76A C77A G88A | ≤ 0.026
139 | U22A G78A | 0.283
140 | U21G U55C | 0.208
141 | U21G G28C | 0.211
142 | U21G G28A | 1.14
143 | U21C C81U | 1.14
144 | A23U U63A | 0.207

Row | Variant | nonsense suppression
145 | A24G U35G | ≤ 0.026
146 | U22G G78U | 0.112
147 | U22G G78C | 0.0318
148 | U22G G78A | 0.173
149 | A24G U63G C80A G85C | ≤ 0.026
150 | U21G G67U U71A | ≤ 0.026
151 | A24C C75G | 1.11
152 | A24C C75U | 1.18
153 | A24C G73C G84C | ≤ 0.026
154 | A23U A30U | 0.0282
155 | U22G G25U G66U | ≤ 0.026
156 | U22A | 1.13
157 | U22G | 0.989
158 | U22C | 1
159 | A23G A60G | 0.0474
160 | A23G A60C | 0.241
161 | U22C A24C | 1.01
162 | U22A U55C | 0.377
163 | U22G A31U U63C U71A | ≤ 0.026
164 | U22C C68U | 1.16
165 | U21G | 1.04
166 | U21C | 0.954
167 | A23G C34A | ≤ 0.026
